This note sets out measurements from ChEMBL document CHEMBL1124558, “Differential effects of a series of hydroxamic acid derivatives on 5-lipoxygenase and cyclooxygenase from neutrophils and 12-lipoxygenase from platelets and their in vivo effects on inflammation and anaphylaxis” (J Med Chem, 1989).

The target of assay [1] is T1, Polyunsaturated fatty acid 5-lipoxygenase (Rattus norvegicus) (UniProt P12527).
T1 sequence (whole entry): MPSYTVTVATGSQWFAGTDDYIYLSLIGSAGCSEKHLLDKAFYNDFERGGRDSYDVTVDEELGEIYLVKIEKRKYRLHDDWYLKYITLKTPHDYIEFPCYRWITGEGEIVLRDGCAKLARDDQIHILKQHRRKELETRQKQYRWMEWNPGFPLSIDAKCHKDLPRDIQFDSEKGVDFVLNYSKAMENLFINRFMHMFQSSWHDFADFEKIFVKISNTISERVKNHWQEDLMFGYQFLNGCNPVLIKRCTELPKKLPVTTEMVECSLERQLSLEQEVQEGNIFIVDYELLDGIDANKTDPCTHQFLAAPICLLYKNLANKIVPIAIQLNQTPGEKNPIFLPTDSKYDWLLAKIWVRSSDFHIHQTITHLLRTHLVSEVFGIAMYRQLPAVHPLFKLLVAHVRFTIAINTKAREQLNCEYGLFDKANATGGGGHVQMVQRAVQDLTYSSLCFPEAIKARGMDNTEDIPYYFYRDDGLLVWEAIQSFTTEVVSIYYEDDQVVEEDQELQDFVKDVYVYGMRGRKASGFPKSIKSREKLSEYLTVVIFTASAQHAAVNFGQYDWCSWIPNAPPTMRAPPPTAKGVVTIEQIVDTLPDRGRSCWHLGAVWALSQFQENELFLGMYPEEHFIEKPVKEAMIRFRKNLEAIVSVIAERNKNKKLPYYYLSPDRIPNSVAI
Description: In vitro inhibitory activity against polymorphonuclear leukocyte 5-lipoxygenase in rat cell at 10 uM. In a few lines: (§1)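 Intact glycogen-elicited peritoneal PMNs pooled from 4–5 Sprague-Dawley rats (250 g), preincubated 5 min at 30 °C with compound in DMSO (≤0.1% final) plus 1 μM indomethacin. Challenge with [14C]arachidonic acid (4 μM) and A23187 (0.8 μM) for 3 min. Extraction, TLC, 5-HETE by scintillation counting.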

For assay [2], the target named is T2, Cyclooxygenase (Rattus norvegicus, UniProt P35355+Q63921).
T2 sequence (P35355 whole entry): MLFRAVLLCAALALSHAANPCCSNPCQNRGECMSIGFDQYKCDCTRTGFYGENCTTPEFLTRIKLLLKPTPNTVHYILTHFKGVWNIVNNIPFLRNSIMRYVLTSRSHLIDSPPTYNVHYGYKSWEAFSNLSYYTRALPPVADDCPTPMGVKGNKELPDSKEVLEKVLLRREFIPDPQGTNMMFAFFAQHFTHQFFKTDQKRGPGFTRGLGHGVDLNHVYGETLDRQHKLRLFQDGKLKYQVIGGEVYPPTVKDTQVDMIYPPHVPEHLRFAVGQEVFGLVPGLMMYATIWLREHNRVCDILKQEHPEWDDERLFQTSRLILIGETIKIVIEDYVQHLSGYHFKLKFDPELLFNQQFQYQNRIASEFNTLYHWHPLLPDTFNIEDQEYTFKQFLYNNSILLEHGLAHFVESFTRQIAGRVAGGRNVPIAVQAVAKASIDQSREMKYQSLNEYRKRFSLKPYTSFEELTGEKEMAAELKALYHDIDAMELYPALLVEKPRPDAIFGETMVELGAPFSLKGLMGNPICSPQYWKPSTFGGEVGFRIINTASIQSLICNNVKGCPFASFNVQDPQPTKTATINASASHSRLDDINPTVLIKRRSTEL
T2 sequence (Q63921 whole entry): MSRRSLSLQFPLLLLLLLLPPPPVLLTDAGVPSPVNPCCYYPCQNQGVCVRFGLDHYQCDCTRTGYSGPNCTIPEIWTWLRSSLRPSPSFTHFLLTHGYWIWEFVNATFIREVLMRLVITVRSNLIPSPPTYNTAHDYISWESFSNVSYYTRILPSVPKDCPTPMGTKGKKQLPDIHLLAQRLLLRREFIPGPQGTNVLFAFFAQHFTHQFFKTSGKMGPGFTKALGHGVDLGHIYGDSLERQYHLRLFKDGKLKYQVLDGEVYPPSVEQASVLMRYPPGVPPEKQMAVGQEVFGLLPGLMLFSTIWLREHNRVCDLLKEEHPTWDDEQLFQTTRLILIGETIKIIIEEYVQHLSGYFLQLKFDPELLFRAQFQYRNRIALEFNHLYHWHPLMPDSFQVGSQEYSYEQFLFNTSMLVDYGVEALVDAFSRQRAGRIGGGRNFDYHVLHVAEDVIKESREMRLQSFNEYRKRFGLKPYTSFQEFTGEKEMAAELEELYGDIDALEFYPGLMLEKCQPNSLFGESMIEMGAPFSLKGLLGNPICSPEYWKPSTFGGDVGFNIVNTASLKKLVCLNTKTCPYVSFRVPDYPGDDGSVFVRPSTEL
Kind of assay: In vitro inhibitory activity against rat polymorphonuclear leukocyte Prostaglandin G/H synthase at 100 uM. It is filed as protein assay. The gist of the method: (§2)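 Glycogen-elicited peritoneal PMNs from Sprague-Dawley rats were homogenized at 0 °C in 0.1 M Tris-HCl pH 8.2 with 10 μM NDGA. Compound (DMSO ≤0.1%) was preincubated 5 min at 37 °C, then 8 μM [14C]arachidonic acid with 4 mM glutathione and epinephrine was added for 10 min. TxB2 and PGF2α were measured by TLC and scintillation counting.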

Assay [3] concerns the target T3, Polyunsaturated fatty acid 5-lipoxygenase (Homo sapiens, UniProt P09917).
T3 sequence (P09917 whole entry): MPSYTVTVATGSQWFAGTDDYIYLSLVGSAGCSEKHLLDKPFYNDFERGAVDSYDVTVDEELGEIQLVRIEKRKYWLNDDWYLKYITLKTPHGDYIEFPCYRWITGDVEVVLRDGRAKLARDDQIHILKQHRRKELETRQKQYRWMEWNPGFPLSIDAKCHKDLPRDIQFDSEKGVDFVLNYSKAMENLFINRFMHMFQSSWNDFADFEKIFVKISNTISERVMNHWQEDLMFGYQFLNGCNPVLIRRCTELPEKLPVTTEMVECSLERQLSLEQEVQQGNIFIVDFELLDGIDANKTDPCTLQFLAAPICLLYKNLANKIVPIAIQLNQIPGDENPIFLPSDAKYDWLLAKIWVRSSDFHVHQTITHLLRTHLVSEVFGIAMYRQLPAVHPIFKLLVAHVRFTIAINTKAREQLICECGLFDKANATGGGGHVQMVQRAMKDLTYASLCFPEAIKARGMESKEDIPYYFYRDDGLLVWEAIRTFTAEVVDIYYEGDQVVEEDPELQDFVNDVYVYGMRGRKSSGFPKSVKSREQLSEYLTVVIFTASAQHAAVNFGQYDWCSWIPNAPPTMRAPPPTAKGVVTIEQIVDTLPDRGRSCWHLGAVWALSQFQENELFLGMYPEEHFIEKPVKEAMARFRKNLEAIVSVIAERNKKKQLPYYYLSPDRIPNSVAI
Description: In vitro inhibition of polymorphonuclear leukocyte derived human 5-lipoxygenase. The gist of the method:
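PMNs from venous blood of healthy volunteers, isolated by dextran sedimentation and Percoll gradient (>90% pure) and held in Ca/Mg PBS with 1 mg/mL glucose and 1 μM indomethacin. Challenged with calcium ionophore and [14C]arachidonic acid for 3 min. 5-HETE measured by TLC and scintillation counting; IC50 read graphically.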

The target of assay [4] is T4, Polyunsaturated fatty acid 5-lipoxygenase (Rattus norvegicus, UniProt P12527).
T4 sequence (P12527 whole entry): T1 sequence (whole entry)
Description: In vitro inhibition of rat polymorphonuclear leukocyte 5-lipoxygenase. In a few lines:
as §1

The subject of assay [5] is Cavia porcellus. Description: In vivo inhibitory activity against guinea pig systemic anaphylaxis when administered a compound dose (10 mg/kg) intravenously. The assay is classed as functional. As to conditions: iv.
For assay [6], the system named is Cavia porcellus. Description: In vivo inhibitory activity against guinea pig systemic anaphylaxis when administered a compound dose (50 mg/kg) perorally. The assay is classed as functional. As to conditions: po. The gist of the method:
(§3)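 Male Hartley guinea pigs sensitised ip with ovalbumin (2.7 mg/kg) plus LPS adjuvant, then challenged 2 weeks later with 1% ovalbumin aerosol for 30 s. Pretreated with pyrilamine, indomethacin and propranolol 20 min before challenge. Compound given in PEG 400 1 h before challenge.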

In another assay the test system is Mus musculus. Kind of assay: In vivo inhibition of mouse ear inflammation. More on the design: concentration or dose not given beside the values. The assay is classed as functional. The gist of the method: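 Compound or ethanol vehicle applied topically to one ear of male DBA/2J mice 60 min before arachidonic acid (2 mg/ear). […] Groups of 5 mice.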
Assay [7] addresses Cyclooxygenase (Rattus norvegicus) (UniProt P35355+Q63921). Description: Inhibition of Prostaglandin G/H synthase in rat polymorphonuclear leukocytes. Further details: concentration or dose not given beside the values. The following applies: concentration not given here. It is filed as cell-based. The gist of the method:
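Homogenate of glycogen-elicited rat peritoneal PMNs in 0.1 M Tris-HCl pH 8.2 with 10 μM NDGA, preincubated 5 min at 37 °C with compound (≤0.1% DMSO). [14C]arachidonic acid (8 μM) added with 4 mM glutathione and epinephrine; 10 min reaction. TxB2 and PGF2α separated by TLC and counted.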

Assay [8] concerns the target T5, Cysteinyl leukotriene receptor 1 (Cavia porcellus, UniProt Q2NNR5).
T5 sequence (Q2NNR5 whole entry): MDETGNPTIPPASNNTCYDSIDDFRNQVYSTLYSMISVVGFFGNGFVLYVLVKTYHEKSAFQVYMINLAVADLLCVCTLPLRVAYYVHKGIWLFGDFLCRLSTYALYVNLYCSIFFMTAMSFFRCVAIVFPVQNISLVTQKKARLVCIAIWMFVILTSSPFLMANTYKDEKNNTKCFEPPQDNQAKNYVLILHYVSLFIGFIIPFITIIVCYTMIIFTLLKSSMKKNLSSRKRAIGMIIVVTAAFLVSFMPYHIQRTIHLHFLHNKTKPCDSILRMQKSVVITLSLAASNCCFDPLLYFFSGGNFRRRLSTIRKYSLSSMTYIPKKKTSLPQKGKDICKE
Kind of assay: Activity to bind against [3H]LTD4 radioligand in guinea pig.

The species entered for assay [9] is Cavia porcellus. Description: Inhibitory activity against Leukotriene C4 induced contractions. It is filed as functional.
For assay [10], the species on record is Cavia porcellus. Description: Inhibitory activity against Leukotriene-D4 induced contractions. It is filed as functional.
Assay [11] concerns Cavia porcellus. Description: In vivo inhibitory activity against guinea pig systemic anaphylaxis when administered a compound dose (60 mg/kg) perorally. It is filed as functional. As to conditions: po. The gist of the method: as §3
In assay [12] the target is T2, Cyclooxygenase. Description: In vitro inhibitory activity against polymorphonuclear leukocyte cyclooxygenase. It is filed as protein assay. The gist of the method: as §2
For assay [13], the target named is T2, Cyclooxygenase. Description: In vitro inhibitory activity against rat polymorphonuclear leukocyte cyclooxygenase. It is filed as protein assay. The gist of the method: as §2

In general, inhibition refers to the relative decrease from the control value, in per cent. For orientation: Inhibition means the percentage by which the read-out fell short of the control. As to `O=C(O)CCCCN(O)C(=O)Cc1ccc(OCc2ccccc2)cc1`, the inhibition in assay [1] worked out at 21%. This compound also displayed an Inhibition on Cyclooxygenase [2] of 50%.
A word on the IC50: it is the concentration that inhibits the measured activity by half. By inhibition in vivo is commonly meant the change of the read-out against control, counted positive when it falls. For `O=C(CCCc1ccccc1)N(O)CCc1ccccc1`, the values for the IC50 in [3] and in assay [4] were 0.18 µM and 0.3 µM, respectively. In addition, the inhibition in vivo at 10 mg/kg in the assay on Cavia porcellus [5] is 50%. The compound further had an inhibition in vivo at 50 mg/kg in the assay with Cavia porcellus [6] of 17%. Moreover, the Inhibition in the assay with Mus musculus amounted to 56%. Besides, the inhibition in [7] was determined as 44%.
As a reminder, the Ki is a measure of affinity in units of concentration, obtained from inhibition or displacement. In [8], `CN(O)C(=O)Cc1ccc(OCc2ccccc2)cc1` showed an inhibition constant (Ki) greater than 100 µM. For the same compound, the IC50 in the assay listed under Cavia porcellus [9] was 4.2 µM; in the assay filed under Cavia porcellus [10], 5 µM; on Cyclooxygenase [12], less than 10 µM; at Cyclooxygenase [13] it was 9 µM. In addition, in the assay on Cavia porcellus [11], the inhibition in vivo at 60 mg/kg is 83%. The same compound returned an Inhibition in the assay with Mus musculus of 65%.
